# Measurements taken from ChEMBL document CHEMBL1144360, “Phenazine 5,10-dioxide derivatives as hypoxic selective cytotoxins” (2005).
# “And” between values parts separate entries of the source, which are not always exact repeats. Equal values may be shown once.
# Key:
# Type in all cases: functional, Cricetulus griseus
# Cricetinae gen. sp. [1] = test: In vitro survival fraction of V79 cells after 2 hours upon treatment with compound in air at 20 uM; set-up: unit: %
# In short: (§1)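 Clonogenic assay on V79 suspension cultures gassed with air (aerobic) or nitrogen (hypoxia), exposed to compound for 2 h. Colony survival expressed as survival fraction relative to untreated control under the same gas condition. Assays run in duplicate with at least three repetitions; reported value is the mean of two separate experiments.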
# Cricetinae gen. sp. [2] = test: In vitro survival fraction of V79 cells after 2 hours upon treatment with compound under hypoxia at 20 uM; set-up: unit: %; in short: as §1
# Cricetinae gen. sp. [3] = test: In vitro survival fraction of V79 cells after 2 hours upon treatment with compound in air at 10 uM; set-up: unit: %; in short: as §1
# Cricetinae gen. sp. [4] = test: In vitro survival fraction of V79 cells after 2 hours upon treatment with compound under hypoxia at 10 uM; set-up: unit: %; in short: as §1
# Cricetinae gen. sp. [5] = test: In vitro survival fraction of V79 cells after 2 hours upon treatment with compound in air at 5 uM; in short: as §1
# Cricetinae gen. sp. [6] = test: In vitro survival fraction of V79 cells after 2 hours upon treatment with compound under hypoxia at 5 uM; in short: as §1
Structure (SMILES),SF (Cricetinae gen. sp. [1]),SF (Cricetinae gen. sp. [2]),SF (Cricetinae gen. sp. [3]),SF (Cricetinae gen. sp. [4]),SF (Cricetinae gen. sp. [5]),SF (Cricetinae gen. sp. [6])
COc1ccc2c(c1)[n+]([O-])c1ccc(O)cc1[n+]2[O-],100,87,–,–,–,–
Cc1ccc2c(c1)[n+]([O-])c1ccc(N)cc1[n+]2[O-],61,11,–,–,–,–
Oc1ccc2nc3cc(Br)ccc3nc2c1,100,100,–,–,–,–
Nc1ccc2c(c1)[n+]([O-])c1ccc([N+](=O)[O-])cc1[n+]2[O-],1,2,58,65,–,–
Nc1ccc2nc3cc(Cl)ccc3nc2c1,0,100,–,–,–,–
Cc1ccc2c(c1)[n+]([O-])c1ccc(O)cc1[n+]2[O-],93,100,–,–,–,–
[O-][n+]1c2ccc(Br)cc2[n+]([O-])c2ccc(O)cc21,80,0,–,–,–,–
[O-][n+]1c2ccc(C3OCCO3)cc2[n+]([O-])c2ccc(O)cc21,100,100,–,–,100,5
Nc1ccc2nc3cc(Br)ccc3nc2c1,0,0,–,–,–,–
Oc1ccc2nc3cc(Cl)ccc3nc2c1,100,100,–,–,–,–
Nc1ccc2c(c1)[n+]([O-])c1ccc(Br)cc1[n+]2[O-],12,0,64,3,–,–
Nc1ccc2c(c1)[n+]([O-])c1ccc(C3OCCO3)cc1[n+]2[O-],14,0,86,1,100,36
[O-][n+]1c2ccc(Cl)cc2[n+]([O-])c2ccc(O)cc21,100,100,–,–,–,–
[O-][n+]1c2ccccc2[n+]([O-])c2cc(O)ccc21,100,73,–,–,–,–
O=Cc1ccc2nc3cc(O)ccc3nc2c1,98,100,–,–,–,–
Nc1ccc2c(c1)[n+]([O-])c1ccc(Cl)cc1[n+]2[O-],0,0,26,3,–,–
Nc1ccc2nc3cc(C4OCCO4)ccc3nc2c1,100,100,–,–,–,–
Cc1ccc2nc3cc(N)ccc3[n+]([O-])c2c1,100 and 98,100,–,–,–,–
Cc1ccc2nc3cc(N)ccc3nc2c1,98,100,–,–,–,–
Nc1ccc2c(c1)[n+]([O-])c1ccccc1[n+]2[O-],2,0,64,19,–,–
COc1ccc2c(c1)[n+]([O-])c1ccc(N)cc1[n+]2[O-],87,23,–,–,–,–
Cc1ccc2nc3cc(O)ccc3nc2c1,100,100,–,–,–,–
